In ChEMBL document CHEMBL1141085, “Imidazole-4,5-dicarboxamide derivatives with antiproliferative activity against HL-60 cells” (J Med Chem, 2005):

Tests used:
HL-60 [1] = test: Mean in vitro concentration to inhibit the metabolic activity of HL-60 cells after 2 days of incubation; n=3; assay type: functional, cell-based; details: Homo sapiens, HL-60, 48 h
Procedure, shortened: (§1)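 Human HL-60 promyelocytic leukemia cells in RPMI 1640 with 8.25% FCS, 37 °C, 5% CO2. Seeded in triplicate at 12.5×10^4 (2-day) or 3.75×10^4 (4-day) cells/0.5 mL. Drug in DMSO (0.2% final), serial dilutions.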

HL-60 [2] = test: Mean in vitro concentration to inhibit the metabolic activity of HL-60 cells after 4 days of incubation; n=3; assay type: functional, cell-based; details: Homo sapiens, HL-60, 96 h; procedure, shortened: as §1

SMILES: COC(=O)[C@@H](C)NC(=O)c1[nH]cnc1C(=O)Nc1ccc(Cl)c(Cl)c1
- IC50 (HL-60 [1]): > 62.5 µM
- IC50 (HL-60 [2]): > 62.5 µM

SMILES: Cc1ccc(NC(=O)c2nc[nH]c2C(=O)N[C@H](C)C(=O)OC(C)(C)C)cc1
- IC50 (HL-60 [1]): 6.3 µM
- IC50 (HL-60 [2]): 3.5 µM

SMILES: O=C(NCc1ccc(-c2ccccc2)cc1)c1nc[nH]c1C(=O)Nc1ccc(Cl)c(Cl)c1
- IC50 (HL-60 [1]): 7 µM
- IC50 (HL-60 [2]): 2.9 µM

SMILES: CC(C)CNC(=O)c1[nH]cnc1C(=O)Nc1ccc(Cl)c(Cl)c1
- IC50 (HL-60 [1]): 14.7 µM
- IC50 (HL-60 [2]): 7.2 µM

SMILES: O=C(Nc1ccc(Cl)c(Cl)c1)c1nc[nH]c1C(=O)NCc1ccc(Cl)cc1
- IC50 (HL-60 [1]): 16.2 µM
- IC50 (HL-60 [2]): 8.8 µM

SMILES: COC(=O)[C@H](NC(=O)c1[nH]cnc1C(=O)Nc1ccc(Cl)c(Cl)c1)c1ccccc1
- IC50 (HL-60 [1]): 17.3 µM
- IC50 (HL-60 [2]): 10.8 µM

SMILES: C[C@H](NC(=O)c1[nH]cnc1C(=O)Nc1ccc(Cl)c(Cl)c1)c1ccccc1
- IC50 (HL-60 [1]): 9.2 µM
- IC50 (HL-60 [2]): 5.9 µM

SMILES: COC(=O)[C@H](NC(=O)c1[nH]cnc1C(=O)Nc1ccc(Cl)c(Cl)c1)C(C)C
- IC50 (HL-60 [1]): 8.5 µM
- IC50 (HL-60 [2]): 4.9 µM

SMILES: COc1ccc(CNC(=O)c2[nH]cnc2C(=O)Nc2ccc(Cl)c(Cl)c2)cc1
- IC50 (HL-60 [1]): 24.3 µM
- IC50 (HL-60 [2]): 18.3 µM

SMILES: C[C@@H](NC(=O)c1[nH]cnc1C(=O)Nc1ccc(Cl)c(Cl)c1)c1ccccc1
- IC50 (HL-60 [1]): 8.8 µM
- IC50 (HL-60 [2]): 5.9 µM

SMILES: COC(=O)[C@@H](NC(=O)c1[nH]cnc1C(=O)Nc1ccc(Cl)c(Cl)c1)C(C)C
- IC50 (HL-60 [1]): > 62.5 µM
- IC50 (HL-60 [2]): > 62.5 µM

SMILES: C[C@@H](NC(=O)c1[nH]cnc1C(=O)Nc1ccccc1)C(=O)OC(C)(C)C
- IC50 (HL-60 [1]): 4.7 µM
- IC50 (HL-60 [2]): 2.7 µM

SMILES: CC(C)(C)OC(=O)CNC(=O)c1[nH]cnc1C(=O)Nc1ccc(Cl)c(Cl)c1
- IC50 (HL-60 [1]): 49.8 µM
- IC50 (HL-60 [2]): 25.4 µM

SMILES: CCOC(=O)c1ccc(NC(=O)c2[nH]cnc2C(=O)N[C@H](C)C(=O)OC(C)(C)C)cc1
- IC50 (HL-60 [1]): 6.3 µM
- IC50 (HL-60 [2]): 3.7 µM

SMILES: CCCN(CCC)C(=O)c1[nH]cnc1C(=O)Nc1ccc(Cl)c(Cl)c1
- IC50 (HL-60 [1]): 379 µM
- IC50 (HL-60 [2]): 38.9 µM

SMILES: C[C@H](c1ccccc1)N(C)C(=O)c1[nH]cnc1C(=O)Nc1ccc(Cl)c(Cl)c1
- IC50 (HL-60 [1]): 89.4 µM
- IC50 (HL-60 [2]): 68.8 µM

SMILES: CCCCCCNC(=O)c1[nH]cnc1C(=O)Nc1ccc(Cl)c(Cl)c1
- IC50 (HL-60 [1]): 14.6 µM
- IC50 (HL-60 [2]): 7.8 µM

SMILES: C[C@@H](NC(=O)c1[nH]cnc1C(=O)Nc1ccc(Cl)cc1)C(=O)OC(C)(C)C
- IC50 (HL-60 [1]): 6.6 µM
- IC50 (HL-60 [2]): 3.3 µM

SMILES: COC(=O)[C@@H](NC(=O)c1[nH]cnc1C(=O)Nc1ccc(Cl)c(Cl)c1)c1ccccc1
- IC50 (HL-60 [1]): 13.2 µM
- IC50 (HL-60 [2]): 6.8 µM

SMILES: O=C(NCCc1ccccc1)c1nc[nH]c1C(=O)Nc1ccc(Cl)c(Cl)c1
- IC50 (HL-60 [1]): 17.7 µM
- IC50 (HL-60 [2]): 13.2 µM

SMILES: C[C@H](NC(=O)c1[nH]cnc1C(=O)Nc1ccc(Cl)c(Cl)c1)C(=O)OC(C)(C)C
- IC50 (HL-60 [1]): 4.9 µM
- IC50 (HL-60 [2]): 2.4 µM

SMILES: O=C(NCc1ccccc1)c1nc[nH]c1C(=O)Nc1ccc(Cl)c(Cl)c1
- IC50 (HL-60 [1]): 11.5 µM
- IC50 (HL-60 [2]): 7.4 µM

SMILES: O=C(NC1CCCCC1)c1nc[nH]c1C(=O)Nc1ccc(Cl)c(Cl)c1
- IC50 (HL-60 [1]): 33.1 µM
- IC50 (HL-60 [2]): 12.3 µM

SMILES: C[C@@H](NC(=O)c1[nH]cnc1C(=O)Nc1ccc(Cl)c(Cl)c1)C(=O)OC(C)(C)C
- IC50 (HL-60 [1]): 4.6 µM
- IC50 (HL-60 [2]): 2.5 µM

SMILES: COc1ccc(NC(=O)c2[nH]cnc2C(=O)N[C@H](C)C(=O)OC(C)(C)C)cc1
- IC50 (HL-60 [1]): 6 µM
- IC50 (HL-60 [2]): 3.1 µM

SMILES: Cc1ccc(CNC(=O)c2[nH]cnc2C(=O)Nc2ccc(Cl)c(Cl)c2)cc1
- IC50 (HL-60 [1]): 21.4 µM
- IC50 (HL-60 [2]): 15.2 µM

SMILES: C[C@@H](NC(=O)c1[nH]cnc1C(=O)Nc1cccc(Cl)c1)C(=O)OC(C)(C)C
- IC50 (HL-60 [1]): 8.2 µM
- IC50 (HL-60 [2]): 2.9 µM

SMILES: C[C@@H](c1ccccc1)N(C)C(=O)c1[nH]cnc1C(=O)Nc1ccc(Cl)c(Cl)c1
- IC50 (HL-60 [1]): 75.5 µM
- IC50 (HL-60 [2]): 56 µM
